No end group written: not given here.

In one experiment the target is T1, WW1 domain of WWOX (Homo sapiens, UniProt Q9NZC7).
T1 sequence (Q9NZC7 16-50 limits assumed): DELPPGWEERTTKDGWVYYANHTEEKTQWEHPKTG
Briefly: ITC binding of ErbB4 PPXY peptides to WW1 domain of WWOX. Put shortly: (§1)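 His-tagged human WWOX constructs: WW1 (residues 16–50), WW1–WW2 tandem (16–91), and WW2 (57–91) carrying Y85W. Expressed in E. coli BL21*(DE3) and purified by Ni-NTA then SEC. 12-mer ErbB4 peptides (4 mM in syringe) injected 25× into 40–60 μM protein at 25 °C. Buffer: 50mM sodium phosphate, 100mM NaCl, 1mM EDTA, 5mM β-mercaptoethanol, pH 7.0. Buffer-titration heats subtracted. One-site fit with stoichiometry fixed at 1 gives Kd and ΔH. At least 3 repeats, SD.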

The target of experiment [1] is T2, WW1–WW2 tandem module of WWOX (Homo sapiens, UniProt Q9NZC7).
T2 sequence (Q9NZC7 16-91): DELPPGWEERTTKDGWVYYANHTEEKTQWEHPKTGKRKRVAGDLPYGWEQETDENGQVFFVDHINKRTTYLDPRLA
Briefly: ITC binding of ErbB4 PPXY peptides to WW1–WW2 tandem module of WWOX. As to conditions: Table 4, pH 7.0, 25°C, mean ± SD, at least three measurements. A digest of the protocol:
as §1

A further experiment addresses WW2W domain of WWOX (Homo sapiens, UniProt Q9NZC7, Y85W). Briefly: ITC binding of ErbB4 PPXY peptides to WW2W. Particulars: for ΔH: Table 3, pH 7.0, 25°C, mean ± SD, at least three measurements. A digest of the protocol:
as §1

The next experiment concerns WW2 domain of WWOX. Briefly: ITC binding of WW1 domain of WWOX to WW2 domain and vice versa. Set-up: species or system human.

Sequence of WW2W domain of WWOX (Q9NZC7 57-91 Y85W limits assumed): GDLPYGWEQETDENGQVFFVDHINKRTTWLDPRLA

For the substance H-TVLPPPPYRARN-OH [PY3_A+5], the “enthalpy released relative to the PY3_WT peptide” value on WW1 domain of WWOX (ΔH of mutant versus PY3_WT) is “more than −5 kcal/mol”.

As to H-GHSPPPAYTPMS-OH [ErbB4_PY2], at WW1 domain of WWOX, the “affinity of binding to WW1 domain (in words)” value is given as “in the order of hundreds of micromolar”. For the same substance, the ΔH in experiment [1] is -4.88 ± 0.28 kcal/mol; on WW2W domain of WWOX, -8.08 ± 1.09 kcal/mol.

H-TVLPPPPYRHRN-OH [ErbB4_PY3]: the figures for the ΔH (in experiment [1]; at WW2W domain of WWOX) were -5.00 ± 0.30 kcal/mol and -4.15 ± 0.28 kcal/mol, respectively. The “affinity for WW2W domain relative to binding of WW1 domain” value at WW2W domain of WWOX (Tables 1 and 3 compared) is listed as “more than two-fold stronger”.

H-FNIPPPIYTSRA-OH [ErbB4_PY1]: the “affinity of binding to WW1 domain (in words)” value on WW1 domain of WWOX is reported as “in the order of hundreds of micromolar”. The values for the ΔH (in experiment [1]; at WW2W domain of WWOX) were -7.25 ± 0.88 kcal/mol and -4.74 ± 0.52 kcal/mol, respectively.

“WW1: WW1 domain (residues 16–50) of human WWOX, recombinant with N-terminal His-tag ({His‑tag}-DELPPGWEERTTKDGWVYYANHTEEKTQWEHPKTG)”: the “binding between the two WW domains” value with WW2 domain of WWOX is given as “no observable binding”.

These data come from publication PMC3906126 (Biochemistry, 2013).
